One experiment relates to ECV-304. Kind of experiment: Protection of hydrogen peroxide-induced damage in ECV304 cells. The format is functional, cell-based. Particulars: Homo sapiens.
For the next experiment, the system named is Plasma. Kind of experiment: Inhibition of ADP-induced platelet aggregation in rabbit plasma at 200 uM. More on the design: scale not given: the % may be the effect or the level left. The format is functional, Oryctolagus cuniculus. A digest of the protocol: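 Rabbit blood anticoagulated with 3.8% trisodium citrate, with ADP as inducer; blank and ADP-control cuvettes included. Platelet-rich plasma was taken from the supernatant after 270 g/5 min. Platelet-poor plasma came from re-spinning at 1000 g/10 min. Aggregation was read on an aggregometer and reported as mean platelet aggregation rate (A%), n = 6.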

The structures appear in SMILES notation.

Broadly, the EC50 is the concentration giving half of the maximal effect.

As for `Cc1nc(C)c(CN2CCN(Cc3cccc(Cl)c3)CC2)nc1C`, in the experiment on ECV-304, the half-maximal effective concentration (EC50) came out at 503 µM. In addition, the Activity in the experiment with Plasma came to 10.56%.
In the same order, the values of `Cc1nc(C)c(CN2CCN(Cc3ccc(Cl)cc3)CC2)nc1C` are 339 µM and 12.31%.
In the same order, the values of `Cc1nc(C)c(CN2CCN(Cc3ccc(Cl)cc3Cl)CC2)nc1C` are 424 µM and 5.7%.
In the same order, the values of `Cc1nc(C)c(CN2CCN(Cc3ccccc3Br)CC2)nc1C` are 784 µM and 7.68%.
Regarding `Cc1nc(C)c(CN2CCN(Cc3ccc(Br)cc3)CC2)nc1C`, the EC50 with ECV-304 was determined as 845 µM. In the experiment on Plasma, the Activity stood at 13.26%.
In the same order, the values of `Cc1nc(C)c(CN2CCN(Cc3cccc(C#N)c3)CC2)nc1C` are 1110 µM and 14.19%.
In the same order, the values of `Cc1nc(C)c(CN2CCN(Cc3ccc(C#N)cc3)CC2)nc1C` are 417 µM and 11.37%.
For the compound `Cc1nc(C)c(CN2CCN(Cc3ccc([N+](=O)[O-])cc3)CC2)nc1C`, the EC50 in the experiment with ECV-304 was 299 µM. The Activity in the experiment with Plasma came out at 14.22%.
In the same order, the values of `Cc1nc(C)c(CN2CCN(c3ccccc3)CC2)nc1C` are 665 µM and 21.43%.
In the same order, the values of `Cc1nc(C)c(CN2CCNCC2)nc1C` are 481 µM and 11.36%.
Compound `Cc1nc(C)c(CN2CCN(C/C=C/c3ccccc3)CC2)nc1C` had an EC50 with ECV-304 of 428 µM. This compound also displayed an Activity with Plasma of 8.36%.
In the same order, the values of `Cc1nc(C)c(CN2CCN(C(c3ccccc3)c3ccccc3)CC2)nc1C` are 218 µM and 9.88%.
In the same order, the values of `Cc1nc(C)c(CN2CCN(C(c3ccc(F)cc3)c3ccc(F)cc3)CC2)nc1C` are 223 µM and 6.32%.
In the same order, the values of `Cc1nc(C)c(CN2CCN(C(c3ccccc3)c3ccc(Cl)cc3)CC2)nc1C` (stereo unspecified) are 253 µM and 5.19%.
As for `Cc1nc(C)c(CN2CCN(Cc3nc(C)c(C)nc3C)CC2)nc1C`, in the experiment with ECV-304, the EC50 turned out to be 311 µM. Further, the Activity in the experiment with Plasma worked out at 19.36%.
In the same order, the values of `Cc1nc(C)c(CN2CCN(Cc3ccccc3)CC2)nc1C` are 246 µM and 9.06%.
In the same order, the values of `Cc1ccc(CN2CCN(Cc3nc(C)c(C)nc3C)CC2)cc1` are 328 µM and 17.69%.
`CCc1ccc(CN2CCN(Cc3nc(C)c(C)nc3C)CC2)cc1` returned an EC50 in the experiment on ECV-304 of 375 µM. Further, the Activity in the experiment on Plasma came out at 13.56%.
In the same order, the values of `Cc1nc(C)c(CN2CCN(Cc3ccc(C(C)(C)C)cc3)CC2)nc1C` are 431 µM and 15.32%.
In the same order, the values of `Cc1nc(C)c(CN2CCN(Cc3ccccc3C#N)CC2)nc1C` are 637 µM and 12.16%.
In the same order, the values of `Cc1nc(C)c(CN2CCN(CCc3ccccc3)CC2)nc1C` are 542 µM and 9.77%.
The compound `Cc1nc(C)c(CN2CCN(Cc3ccccc3Cl)CC2)nc1C` displayed an EC50 with ECV-304 of 405 µM. This compound also showed an Activity in the experiment on Plasma of 9.67%.
In the same order, the values of `Cc1nc(C)c(C)nc1C` [LIGUSTRAZINE] are 452 µM and 7.86%.

These data come from ChEMBL document CHEMBL1147932, “Design, synthesis, and biological activities of novel Ligustrazine derivatives” (Bioorg Med Chem, 2007).
